# Test results from ChEMBL document CHEMBL2390913, “In vitro biosynthesis, isolation, and identification of predominant metabolites of 2-(4-(2-hydroxyethoxy)-3,5-dimethylphenyl)-5,7-dimethoxyquinazolin-4(3H)-one (RVX-208)” (Eur J Med Chem, 2013).
# Tests used:
# Liver microsomes = assay: Drug metabolism in human liver microsomes assessed as M5 metabolite level at 100 uM after 4 hrs by LC/MS analysis in presence of UDPGA; type: ADME, Microsome
# Method in brief: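 Human liver microsomes under the screening protocol. Mix: 0.50 mg protein in 0.5 mL, 100 mM potassium phosphate pH 7.4, NADPH regenerating system, 5 mM UDPGA, 5 mM D-saccharic acid lactone. Microsomes were pre-incubated with alamethicin and the mix pre-warmed 5 min at 37 °C. After 4 h at 37 °C, the reaction was diluted with cold methanol and centrifuged. The filtered supernatant went to analytical HPLC; the M5 fraction was taken for MS/MS.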
# [1] = Drug metabolism in New Zealand White rabbit liver S9 fraction assessed per mg/ml of protein at 0.2 mM after 24 hrs by LC-MS/MS analysis in presence of 25 mM UDPGA; type: ADME, subcellular, Oryctolagus cuniculus; details: read-out: Drug metabolism
# Method in brief: (§1)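 Optimization incubations with rabbit or calf liver microsomes or rabbit S9. Final substrate was 0.2, 0.5 or 2 mM, from DMSO stocks diluted 100-fold. Protein was 1 or 4 mg/mL and UDPGA 5 or 25 mM. Other components were 100 mM potassium phosphate pH 7.4 and an NADPH regenerating system. Microsomes were pre-treated on ice with alamethicin. Reactions ran at 37 °C, were stopped with methanol, processed, and analysed by LC/MS.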
# [2] = Drug metabolism in New Zealand White rabbit liver microsomes assessed per mg/ml of protein at 0.5 mM after 24 hrs by LC-MS/MS analysis in presence of 5 mM UDPGA; type: ADME, Oryctolagus cuniculus, Microsome; details: read-out: Drug metabolism; method in brief: as §1
# [3] = Drug metabolism in New Zealand White rabbit liver S9 fraction assessed per 4 mg/ml of protein at 2 mM after 24 hrs by LC-MS/MS analysis in presence of 5 mM UDPGA; type: ADME, subcellular, Oryctolagus cuniculus; details: read-out: Drug metabolism; method in brief: as §1
# [4] = Activity at human recombinant glucuronyl transferase at 100 uM after 1 to 24 hrs by LC-MS/MS analysis in presence of UDPGA; type: ADME
# Method in brief: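 Recombinant human UDP-glucuronyl transferases. The mix held 100 mM potassium phosphate pH 7.4, 3.3 mM MgCl2, 5 mM UDPGA, and enzyme protein at 0.025–1 mg/mL depending on the enzyme. Substrate came from a 10 mM methanol stock. Mixtures were pre-warmed 5 min at 37 °C, the enzyme was added, and they were shaken at 37 °C for 1, 6 or 24 h. Methanol quench, centrifugation, filtration, drying, resuspension, LC/MS.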
# [5] = Drug metabolism in New Zealand White rabbit liver S9 fraction assessed per 4 mg/ml of protein at 0.5 mM after 24 hrs by LC-MS/MS analysis in presence of 25 mM UDPGA; type: ADME, subcellular, Oryctolagus cuniculus; details: read-out: Drug metabolism; method in brief: as §1
# [6] = Drug metabolism in New Zealand White rabbit liver microsomes assessed per 4 mg/ml of protein at 2 mM after 24 hrs by LC-MS/MS analysis in presence of 5 mM UDPGA; type: ADME, Oryctolagus cuniculus, Microsome; details: read-out: Drug metabolism; method in brief: as §1
# [7] = Drug metabolism in New Zealand White rabbit liver microsomes assessed per mg/ml of protein at 0.2 mM after 24 hrs by LC-MS/MS analysis in presence of 5 mM UDPGA; type: ADME, Oryctolagus cuniculus, Microsome; details: read-out: Drug metabolism; method in brief: as §1
# [8] = Drug metabolism in New Zealand White rabbit liver S9 fraction assessed per mg/ml of protein at 0.5 mM after 24 hrs by LC-MS/MS analysis in presence of 25 mM UDPGA; type: ADME, subcellular, Oryctolagus cuniculus; details: read-out: Drug metabolism; method in brief: as §1
# [9] = Drug metabolism in calf liver microsomes assessed per mg/ml of protein at 2 mM after 24 hrs by LC-MS/MS analysis in presence of 5 mM UDPGA; type: ADME, Bos taurus, Microsome; details: cattle, read-out: Drug metabolism; method in brief: as §1
# [10] = Drug metabolism in New Zealand White rabbit liver S9 fraction assessed per mg/ml of protein at 0.5 mM after 24 hrs by LC-MS/MS analysis in presence of 5 mM UDPGA; type: ADME, subcellular, Oryctolagus cuniculus; details: read-out: Drug metabolism; method in brief: as §1
# [11] = Drug metabolism in New Zealand White rabbit liver microsomes assessed per mg/ml of protein at 0.2 mM after 24 hrs by LC-MS/MS analysis in presence of 25 mM UDPGA; type: ADME, Oryctolagus cuniculus, Microsome; details: read-out: Drug metabolism; method in brief: as §1
# [12] = Drug metabolism in New Zealand White rabbit liver S9 fraction assessed per mg/ml of protein at 2 mM after 24 hrs by LC-MS/MS analysis in presence of 25 mM UDPGA; type: ADME, subcellular, Oryctolagus cuniculus; details: read-out: Drug metabolism; method in brief: as §1
# [13] = Drug metabolism in New Zealand White rabbit liver S9 fraction assessed per mg/ml of protein at 2 mM after 24 hrs by LC-MS/MS analysis in presence of 5 mM UDPGA; type: ADME, subcellular, Oryctolagus cuniculus; details: read-out: Drug metabolism; method in brief: as §1
# [14] = Drug metabolism in New Zealand White rabbit liver microsomes assessed per 4 mg/ml of protein at 0.5 mM after 24 hrs by LC-MS/MS analysis in presence of 25 mM UDPGA; type: ADME, Oryctolagus cuniculus, Microsome; details: read-out: Drug metabolism; method in brief: as §1
# [15] = Drug metabolism in New Zealand White rabbit liver microsomes assessed per mg/ml of protein at 2 mM after 24 hrs by LC-MS/MS analysis in presence of 5 mM UDPGA; type: ADME, Oryctolagus cuniculus, Microsome; details: read-out: Drug metabolism; method in brief: as §1
# [16] = Drug metabolism in New Zealand White rabbit liver S9 fraction assessed per mg/ml of protein at 0.2 mM after 24 hrs by LC-MS/MS analysis in presence of 5 mM UDPGA; type: ADME, subcellular, Oryctolagus cuniculus; details: read-out: Drug metabolism; method in brief: as §1
# [17] = Drug metabolism in New Zealand White rabbit liver S9 fraction assessed per 4 mg/ml of protein at 2 mM after 24 hrs by LC-MS/MS analysis in presence of 25 mM UDPGA; type: ADME, subcellular, Oryctolagus cuniculus; details: read-out: Drug metabolism; method in brief: as §1
# [18] = Drug metabolism in New Zealand White rabbit liver S9 fraction assessed per 4 mg/ml of protein at 0.5 mM after 24 hrs by LC-MS/MS analysis in presence of 5 mM UDPGA; type: ADME, subcellular, Oryctolagus cuniculus; details: read-out: Drug metabolism; method in brief: as §1
# [19] = Drug metabolism in New Zealand White rabbit liver microsomes assessed per mg/ml of protein at 2 mM after 24 hrs by LC-MS/MS analysis in presence of 25 mM UDPGA; type: ADME, Oryctolagus cuniculus, Microsome; details: read-out: Drug metabolism; method in brief: as §1
# [20] = Drug metabolism in calf liver microsomes assessed per 4 mg/ml of protein at 2 mM after 24 hrs by LC-MS/MS analysis in presence of 5 mM UDPGA; type: ADME, Bos taurus, Microsome; details: cattle, read-out: Drug metabolism; method in brief: as §1
# [21] = Drug metabolism in calf liver microsomes assessed per 4 mg/ml of protein at 0.5 mM after 24 hrs by LC-MS/MS analysis in presence of 5 mM UDPGA; type: ADME, Bos taurus, Microsome; details: cattle, read-out: Drug metabolism; method in brief: as §1
# [22] = Drug metabolism in New Zealand White rabbit liver microsomes assessed per mg/ml of protein at 0.5 mM after 24 hrs by LC-MS/MS analysis in presence of 25 mM UDPGA; type: ADME, Oryctolagus cuniculus, Microsome; details: read-out: Drug metabolism; method in brief: as §1
# [23] = Drug metabolism in New Zealand White rabbit liver S9 fraction assessed per 20 mg of protein at 1 mM after 24 hrs by LC/MS analysis in presence of UDPGA; type: ADME, subcellular, Oryctolagus cuniculus; details: read-out: Drug metabolism
# Method in brief: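 Scale-up reaction with rabbit liver S9. Each mix was 10 mL with 20 mg S9 protein, 100 mM potassium phosphate pH 7.4, 1 mM substrate (from a 0.1 M DMSO stock), an NADPH regenerating system (1.3 mM NADP+, 3.3 mM glucose-6-phosphate, 0.4 U/mL G6PDH, 3.3 mM MgCl2) and 10 mM UDPGA. Six parallel vials were shaken 24 h at 37 °C, then pooled, methanol-quenched, and passed through C18 SPE and prep HPLC.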
# [24] = Drug metabolism in New Zealand White rabbit liver microsomes assessed per 4 mg/ml of protein at 2 mM after 24 hrs by LC-MS/MS analysis in presence of 25 mM UDPGA; type: ADME, Oryctolagus cuniculus, Microsome; details: read-out: Drug metabolism; method in brief: as §1
# [25] = Drug metabolism in New Zealand White rabbit liver microsomes assessed per 4 mg/ml of protein at 0.5 mM after 24 hrs by LC-MS/MS analysis in presence of 5 mM UDPGA; type: ADME, Oryctolagus cuniculus, Microsome; details: read-out: Drug metabolism; method in brief: as §1
structure (smiles),measurement,setting,value
COc1cc(OC)c2c(=O)[nH]c(-c3cc(C)c(OCCO)c(C)c3)nc2c1 [APABETALONE],Drug metabolism,Liver microsomes,Active
same,"metabolised at 24 h, 200 µM",[1],21.4%
same,"metabolised at 24 h, 500 µM",[2],39.5%
same,"metabolised at 24 h, 2000 µM",[3],30.3%
same,Activity,[4],< 1%
same,"metabolised at 24 h, 500 µM",[5],41.3%
same,"metabolised at 24 h, 2000 µM",[6],30%
same,"metabolised at 24 h, 200 µM",[7],34.6%
same,"metabolised at 24 h, 500 µM",[8],25.7%
same,"metabolised at 24 h, 2000 µM",[9],40.9%
same,"metabolised at 24 h, 500 µM",[10],23.2%
same,"metabolised at 24 h, 200 µM",[11],49.7%
same,"metabolised at 24 h, 2000 µM",[12],16.7%
same,"metabolised at 24 h, 2000 µM",[13],17.5%
same,"metabolised at 24 h, 500 µM",[14],54.3%
same,"metabolised at 24 h, 2000 µM",[15],38.4%
same,"metabolised at 24 h, 200 µM",[16],22.3%
same,"metabolised at 24 h, 2000 µM",[17],35.2%
same,"metabolised at 24 h, 500 µM",[18],33%
same,"metabolised at 24 h, 2000 µM",[19],39.7%
same,"metabolised at 24 h, 2000 µM",[20],50.1%
same,"metabolised at 24 h, 500 µM",[21],56%
same,"metabolised at 24 h, 500 µM",[22],49.4%
same,"metabolised at 24 h, 1000 µM",[23],22%
same,"metabolised at 24 h, 2000 µM",[24],48.9%
same,"metabolised at 24 h, 500 µM",[25],24.1%
